# Test results reported in ChEMBL document CHEMBL3860043, “Non-Acidic Free Fatty Acid Receptor 4 Agonists with Antidiabetic Activity” (J Med Chem, 2016).
# Active and inactive are the calls of the source. The calls are words filed in the database; no cut-off is given here.
# Tests used:
# [1] = molecular target: T1, Free fatty acid receptor 4 (Homo sapiens) (UniProt Q5NUL3); test: Agonist activity at human FFA4 expressed in human Flp-In T-REx293 cells by Fura2-AM dye based calcium mobilization assay relative to 100 uM […]; type: functional, cell-based
# T1 sequence (whole entry): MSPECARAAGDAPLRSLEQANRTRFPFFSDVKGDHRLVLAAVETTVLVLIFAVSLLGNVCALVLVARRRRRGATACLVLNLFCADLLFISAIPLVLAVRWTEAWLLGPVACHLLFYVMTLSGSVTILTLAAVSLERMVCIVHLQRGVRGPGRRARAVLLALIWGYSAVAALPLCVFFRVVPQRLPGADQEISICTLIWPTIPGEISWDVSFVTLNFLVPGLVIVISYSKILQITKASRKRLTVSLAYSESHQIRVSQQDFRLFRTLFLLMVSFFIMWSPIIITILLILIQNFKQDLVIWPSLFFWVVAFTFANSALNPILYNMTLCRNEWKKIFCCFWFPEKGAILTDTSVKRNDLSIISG
# Outline: (§1)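 Flp-In T-REx 293 cells with doxycycline-inducible human FFA4 seeded at 50000 cells/well and induced overnight with 100 ng/ml doxycycline. Loaded with Fura2-AM for 45 min, washed three times in HBSS, equilibrated 15 min, then ligand added. Emission at 510 nm with 340/380 nm excitation; response is the change in 340:380 ratio. Efficacy relative to 100 µM reference agonist; 2-4 independent experiments, sigmoidal fits.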
# [2] = molecular target: T2, Free fatty acid receptor 4 (Homo sapiens, UniProt Q5NUL3); test: Agonist activity at C-terminal YFP-tagged human FFA4 expressed in HEK293 cells in presence of coelentrazine h by BRET based beta-arrestin-2 interaction assay; type: cell-based
# T2 sequence (Q5NUL3 whole entry): T1 sequence (whole entry)
# Outline: (§2)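 HEK293 cells co-transfected with C-terminal eYFP-fused human FFA4 and β-arrestin-2–Renilla luciferase; plated 24 h post-transfection, used 24 h later. After an HBSS wash, coelenterazine h (2.5 µM) for 15 min, with ligands present for the final 5 min, 37 °C. BRET taken as the 535/475 nm emission ratio. Efficacy relative to 100 µM reference agonist. Three-parameter sigmoidal fits; mean ± S.E. of 2-4 independent experiments.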
# [3] = molecular target: T1, Free fatty acid receptor 4 (Homo sapiens); test: Agonist activity at C-terminal YFP-tagged human FFA4 expressed in HEK293 cells in presence of coelentrazine h by BRET based beta-arrestin-2 interaction assay relative to 100 uM […]; type: cell-based; outline: as §2
# [4] = molecular target: T2, Free fatty acid receptor 4; test: Agonist activity at human FFA4 expressed in human Flp-In T-REx293 cells by Fura2-AM dye based calcium mobilization assay; type: functional, cell-based; outline: as §1
# [5] = molecular target: T3, Free fatty acid receptor 1 (Homo sapiens, UniProt O14842); test: Antagonist activity against human FFA1 expressed in human Flp-In T-REx293 cells assessed as as reduction in TUG424-induced response by Fura2-AM dye based calcium mobilization assay; type: functional, cell-based
# Outline: (§3)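 Flp-In T-REx 293 cells with inducible human FFA1, seeded at 50000 cells/well and induced with 100 ng/ml doxycycline after 3-4 h adherence. Next day loaded with Fura2-AM for 45 min, washed, then preincubated 15 min in HBSS with test ligand before 300 nM agonist challenge. Fura2 340:380 ratio change read at 510 nm emission. Inhibition expressed as % reduction of the agonist response.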
# [6] = molecular target: T3, Free fatty acid receptor 1; test: Antagonist activity against human FFA1 expressed in human Flp-In T-REx293 cells assessed as as reduction in 300 nM TUG424-induced response by Fura2-AM dye based calcium mobilization assay relative to untreated control; type: functional, cell-based; outline: as §3
# Mus musculus [7] = test: Reduction in plasma glucose level in mouse at 10 mg/kg, po dosed 15 mins before oral glucose challenge by OGTT method; type: functional, organism-based
# Outline: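 Mice fasted 5 h and given compound orally at 10 mg/kg, 15 min before an oral glucose load of 3 g/kg. Tail-tip blood sampled under local anesthetic 30 min before and immediately before the load, and at 30, 60, 90, 120 and 180 min after it. Glucose measured in duplicate by glucose oxidase colorimetric assay; n=6 mice per group.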
# [8] = molecular target: T4, Free fatty acid receptor 4 (Mus musculus, UniProt Q7TMA4); test: Agonist activity mouse FFA4 by Gq-dependent calcium mobilization assay; type: functional
# T4 sequence (Q7TMA4 whole entry): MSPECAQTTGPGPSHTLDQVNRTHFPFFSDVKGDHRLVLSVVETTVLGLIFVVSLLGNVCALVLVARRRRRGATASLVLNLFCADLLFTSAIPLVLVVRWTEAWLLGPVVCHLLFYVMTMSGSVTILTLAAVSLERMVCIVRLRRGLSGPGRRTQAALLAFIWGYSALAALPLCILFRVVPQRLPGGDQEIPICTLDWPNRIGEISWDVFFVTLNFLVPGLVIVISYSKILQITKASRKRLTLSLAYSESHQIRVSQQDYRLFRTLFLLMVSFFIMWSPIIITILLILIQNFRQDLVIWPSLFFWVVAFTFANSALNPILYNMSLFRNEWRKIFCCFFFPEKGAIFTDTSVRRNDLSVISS
# [9] = Lipophilicity, log D of the compound at pH 7.4; type: physicochemical; details: buffer
# Homo sapiens [10] = organism: Homo sapiens; test: Selectivity for human FFA4 over FFA3 (unknown origin)
# Homo sapiens [11] = organism: Homo sapiens; test: Selectivity for human FFA4 over human FFA1
# Mus musculus [12] = test: Reduction in fasting plasma insulin level in wild type DIO mouse at 10 mg/kg, po dosed daily over 3 week period administered 15 mins before oral glucose challenge on first day measured after 21 days by ELISA; type: functional, organism-based
# Outline: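 DIO wild-type and FFA4(-/-) littermates (63% fat diet for 5 months) dosed 10 mg/kg po once daily for 21 days. Fasting blood collected into EDTA and spun at 3,000 g for 5 min at 4 °C; plasma stored at -80 °C. Insulin measured in duplicate by murine insulin ELISA, absorbance at 450 nm.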
# [13] = Effect on food intake level in wild type DIO mouse at 10 mg/kg, po dosed daily over 3 week period administered 15 mins before oral glucose challenge on first day measured after 21 days; type: ADME, organism-based; details: in vivo, 504 h
# Mus musculus [14] = test: Reduction in glucose level in wild type DIO mouse at 10 mg/kg, po dosed daily over 3 week period administered 15 mins before oral glucose challenge on first day measured after 21 days by OGTT method; type: functional, organism-based
# [15] = molecular target: T4, Free fatty acid receptor 4; test: Agonist activity mouse FFA4 by BRET based beta-arrestin-2 interaction assay
# Outline: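 Mouse FFA4 fused C-terminally to eYFP, co-transfected into HEK293 cells with β-arrestin-2–Renilla luciferase. After an HBSS wash, coelenterazine h (2.5 µM) for 15 min, with ligand added for the last 5 min, 37 °C. BRET read as the 535/475 nm luminescence ratio. Three-parameter sigmoidal curve fitting; 2-4 independent experiments.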
# [16] = Solubility in FaSSIF solution; type: physicochemical
# [17] = Effect on food intake level in FFA4 (-/-) DIO mouse at 10 mg/kg, po dosed daily over 3 week period administered 15 mins before oral glucose challenge on first day measured after 21 days; type: ADME, organism-based; details: in vivo, 504 h
# [18] = Effect on water intake level in wild type DIO mouse at 10 mg/kg, po dosed daily over 3 week period administered 15 mins before oral glucose challenge on first day measured after 21 days; type: ADME, organism-based; details: in vivo, 504 h
# [19] = Effect on water intake level in FFA4 (-/-) DIO mouse at 10 mg/kg, po dosed daily over 3 week period administered 15 mins before oral glucose challenge on first day measured after 21 days; type: ADME, organism-based; details: in vivo, 504 h
# [20] = Solubility in PBS buffer; type: physicochemical
# Homo sapiens [21] = organism: Homo sapiens; test: Selectivity for human FFA4 over FFA2 (unknown origin)
# Mus musculus [22] = test: Toxicity in FFA4 (-/-) DIO mouse assessed as weight gain in at 10 mg/kg, po dosed daily over 3 week period administered 15 mins before oral glucose challenge on first day measured after 21 days; type: organism-based; details: in vivo, 504 h
# Mus musculus [23] = test: Reduction in plasma glucose level in wild type DIO mouse at 10 mg/kg, po dosed daily over 3 week period administered 15 mins before oral glucose challenge on first day by OGTT method; type: functional, organism-based
# Outline: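 Male wild-type and FFA4(-/-) littermates (C57Bl6 background) fed 63% high-fat diet from 6 weeks of age for 5 months. On day 0, fasted 5 h, dosed 10 mg/kg po, then given glucose 3 g/kg po 15 min later. Tail blood sampled from -30 to 180 min; glucose measured in duplicate by colorimetric glucose oxidase assay. n=9 per group; two-way ANOVA with Bonferroni post hoc test.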
# Mus musculus [24] = test: Increase in plasma insulin level in wild type DIO mouse at 10 mg/kg, po dosed daily over 3 week period administered 15 mins before oral glucose challenge on first day measured 30 mins after glucose challenge by ELISA; type: functional, organism-based
# Mus musculus [25] = test: Toxicity in wild type DIO mouse assessed as reduction in body weight at 10 mg/kg, po dosed daily over 3 week period administered 15 mins before oral glucose challenge on first day measured after 21 days; type: organism-based; set-up: scale not given: the % may be the effect or the level left; details: in vivo, 504 h
# Mus musculus [26] = test: Toxicity in FFA4 (-/-) DIO mouse assessed as reduction in body weight at 10 mg/kg, po dosed daily over 3 week period administered 15 mins before oral glucose challenge on first day measured after 21 days; type: organism-based; details: in vivo, 504 h
# T3 sequence (O14842 whole entry): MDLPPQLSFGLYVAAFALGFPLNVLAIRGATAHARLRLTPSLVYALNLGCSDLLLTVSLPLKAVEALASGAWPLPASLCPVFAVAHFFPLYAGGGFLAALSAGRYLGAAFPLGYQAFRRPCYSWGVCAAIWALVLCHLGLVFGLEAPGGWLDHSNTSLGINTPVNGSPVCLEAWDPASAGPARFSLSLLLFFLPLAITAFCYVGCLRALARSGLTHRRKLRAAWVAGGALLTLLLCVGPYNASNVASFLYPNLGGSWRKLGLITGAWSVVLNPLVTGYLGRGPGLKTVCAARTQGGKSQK
smiles,measurement,setting,value
O=S1(=O)c2ccccc2CN1c1cc(F)cc(Oc2ccncc2)c1,Emax,[1],120%
same,EC50,[2]; read-out: pEC50 (converted),1260 nM
same,Emax,[3],97%
same,EC50,[4],1700 nM
same,IC50,[5],> 100000 nM
O=S1(=O)c2ccccc2CN1c1cc(F)cc(Oc2ccccc2)c1,Emax,[1],78%
same,EC50,[2],< 10000 nM
same,EC50,[2]; read-out: pEC50 (converted),234 nM
same,Emax,[3],101%
same,EC50,[4],380 nM
same,IC50,[5],3890 nM
same,Imax,[6],47%
O=S1(=O)c2ccccc2CN1c1cc(F)cc(Oc2ccccn2)c1,Activity,Mus musculus [7],Active
same,Emax,[1],130%
same,EC50,[8],148 nM
same,logD,[9],3.17
same,EC50,[2]; read-out: EC50,128 nM
same,EC50,[2]; read-out: pEC50 (converted),123 nM
same,Selectivity ratio,Homo sapiens [10],> 300
same,Selectivity ratio,Homo sapiens [11],> 300
same,Activity,Mus musculus [12],Active
same,Activity,[13],Non-Toxic
same,Activity,Mus musculus [14],Active
same,EC50,[15],479 nM
same,solubility,[16],14 µM
same,Activity,[17],Non-Toxic
same,Emax,[3],98%
same,Activity,[18],Non-Toxic
same,EC50,[4],234 nM
same,Activity,[19],Non-Toxic
same,solubility,[20],1.3 µM
same,Selectivity ratio,Homo sapiens [21],> 300
same,IC50,[5],> 100000 nM
same,Activity,Mus musculus [22],Non-Toxic
same,Activity,Mus musculus [23],Active
same,Activity,Mus musculus [24],Active
same,Activity,Mus musculus [25],7 to 9%
same,Activity,Mus musculus [26],Non-Toxic
Cc1ccccc1Oc1cc(F)cc(N2Cc3ccccc3S2(=O)=O)c1,EC50,[2]; read-out: pEC50 (converted),2690 nM
same,Emax,[3],42%
same,IC50,[5],44700 nM
same,Imax,[6],71%
CN(c1ccc(Oc2ccccc2)cc1)S(=O)(=O)c1ccc(F)cc1,IC50,[5],10700 nM
same,Imax,[6],57%
O=S1(=O)c2ccccc2CN1c1cc(F)cc(Oc2cccnc2)c1,Activity,Mus musculus [7],Active
same,Emax,[1],115%
same,EC50,[8],83.2 nM
same,logD,[9],3.12
same,EC50,[2]; read-out: pEC50 (converted),437 nM
same,Emax,[3],107%
same,EC50,[4],302 nM
same,solubility,[20],11 µM
same,IC50,[5],> 100000 nM
Cc1ccc(Oc2cc(F)cc(N3Cc4ccccc4S3(=O)=O)c2)cc1,Emax,[1],38%
same,EC50,[2]; read-out: pEC50 (converted),437 nM
same,Emax,[3],91%
same,EC50,[4],1100 nM
same,IC50,[5],2880 nM
same,Imax,[6],52%
O=S(=O)(Nc1ccc(Oc2ccccc2)cc1)c1ccc(F)cc1,EC50,[2]; read-out: pEC50 (converted),3550 nM
same,Emax,[3],52%
same,IC50,[5],12900 nM
same,Imax,[6],95%
N#Cc1cccc(Oc2cc(F)cc(N3Cc4ccccc4S3(=O)=O)c2)c1,EC50,[2]; read-out: pEC50 (converted),5750 nM
same,Emax,[3],83%
same,IC50,[5],3390 nM
same,Imax,[6],52%
O=S1(=O)c2ccccc2CN1c1cccc(Oc2ccccc2)c1,Emax,[1],105%
same,EC50,[2]; read-out: pEC50 (converted),245 nM
same,Emax,[3],95%
same,EC50,[4],209 nM
same,IC50,[5],174 nM
same,Imax,[6],39%
N#Cc1ccc(Oc2cc(F)cc(N3Cc4ccccc4S3(=O)=O)c2)cc1,Emax,[1],29%
same,EC50,[2]; read-out: pEC50 (converted),1660 nM
same,Emax,[3],87%
same,EC50,[4],2340 nM
same,IC50,[5],617 nM
same,Imax,[6],43%
